Measured values of several laboratories.
Protocols differ between the studies behind these lines. pIC50, pKi: −log10 of the molar value.
Target: Carbonic anhydrase 2 (CA2, Homo sapiens, UniProt P00918)
Observed: enzyme activity
Action: inhibitor

With O=C(O)c1ccc(Nc2nc(-c3cc4cc(Br)ccc4oc3=O)cs2)cc1 the pIC50 was 5.89 (absorbance).
For CC(C)CNC(=S)N/N=C/c1ccc(N2CCC(O)CC2)cc1, the pIC50 was 6.16 (absorbance).
For CC[C@H]1OC(=O)[C@H](C)[C@@H](O[C@H]2C[C@@](C)(OC)[C@@H](O)[C@H](C)O2)[C@H](C)[C@@H](O[C@@H]2O[C@H](C)C[C@H](N(C)C)[C@H]2O)[C@](C)(O)C[C@@H](C)CN(C)[C@H](C)[C@@H](O)[C@]1(C)O, the pIC50 was 4.89 (absorbance; pH 7.4).
With OC1CCN(c2ccc(/C=N/NC(=S)Nc3ccc(Br)cc3)cc2)CC1 the pIC50 was 6.48 (absorbance).
With O=c1[nH]c(=O)n([C@H]2C[C@H](O)[C@@H](CO)O2)cc1/C=C/Br the pIC50 was 4.93 (absorbance; pH 7.4).
The pKi of NS(=O)(=O)c1cnc(NC(=O)CCc2ccccc2)s1 is reported as 7.01 (stopped-flow).
For Cc1ccc(CNC(=S)N/N=C/c2ccc(N3CCC(O)CC3)cc2)cc1, the pIC50 was 6.16 (absorbance).
Cc1cccc(CC(=O)Nc2nnc(S(N)(=O)=O)s2)c1 gave a pKi of 7.43 (stopped-flow).
O=C(O)COCCN1CCN(C(c2ccccc2)c2ccc(Cl)cc2)CC1 (stereo not drawn) gave a pIC50 of 4.82 (absorbance; pH 7.4).
For OC1CCN(c2ccc(/C=N/NC(=S)Nc3cccc(Cl)c3Cl)cc2)CC1, the pIC50 was 6.57 (absorbance).
For NS(=O)(=O)c1nnc(NC(=O)CCC2CCCCO2)s1 (stereo not drawn), the pKi was 9.08 (stopped-flow).
CCOC(=O)N1CCC(=C2c3ccc(Cl)cc3CCc3cccnc32)CC1 gave a pIC50 of 4.88 (absorbance; pH 7.4).
Cc1ccccc1C(=O)Nc1nnc(S(N)(=O)=O)s1 gave a pKi of 7.59 (stopped-flow).
With Cn1cnc([N+](=O)[O-])c1Sc1ncnc2nc[nH]c12 the pIC50 was 4.69 (absorbance; pH 7.4).
With OC1CCN(c2ccc(/C=N/NC(=S)NCc3ccc(Cl)cc3)cc2)CC1 the pIC50 was 6.43 (absorbance).
